Columns and labels:
[1] = Cytotoxicity against Cricetulus griseus CHO cells; type: cell-based; conditions: chinese hamster, read-out: TC50 (the source's name)
Plasmodium berghei [2] = assay: Antimalarial activity against GFP-tagged Plasmodium berghei ANKA infected in NMRI mouse assessed as reduction in parasitemia at 30 mg/kg, po QD administered 24 hrs post infection for 3 days measured on day 4 post infection; type: functional; set-up: scale not given: the % may be the effect or the level left
Plasmodium berghei [3] = assay: Antimalarial activity against GFP-tagged Plasmodium berghei ANKA infected in NMRI mouse assessed as mouse survival at 30 mg/kg, po QD administered 24 hrs post infection for 3 days measured on day 30 post infection; type: functional
Rattus norvegicus = assay: Toxicity in rat assessed as adverse effect at 500 mg/kg; type: organism-based; set-up: dose 500 mg/kg; conditions: in vivo
[4] = AUC (0 to infinity) in male BALB/c mouse at 5 mg/kg, iv by LC/MS/MS analysis; type: ADME, organism-based; set-up: time infinity, dose 5 mg/kg, route intravenous; conditions: plasma
In short: (§1)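 Male Balb/c mice, n = 3 per group, dosed iv via lateral tail vein at 5 mg/kg and 2 mL/kg. Vehicle 2.5 mg/mL in 75% PEG300/25% DSW, filtered. Six serial retro-orbital blood samples up to 24 h, heparinized plasma. Plasma extracted with acetonitrile/methanol (3:1) plus internal standard for LC/MS/MS (positive ESI, MRM). Noncompartmental analysis.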

Plasmodium berghei [5] = assay: Antimalarial activity against GFP-tagged Plasmodium berghei ANKA infected in NMRI mouse assessed as mouse survival at 30 mg/kg, po administered as single dose 24 hrs post infection measured 72 hrs post infection
[6] = Half-life in male BALB/c mouse at 5 mg/kg, iv by LC/MS/MS analysis; type: ADME, organism-based; set-up: dose 5 mg/kg, route intravenous; conditions: in vivo; in short: as §1
Plasmodium falciparum [7] = assay: Antimalarial activity against Plasmodium falciparum 3D7 infected in human erythrocytes assessed as decrease in parasitemia after 72 hrs; type: functional, organism-based; conditions: 3D7, 72 h
[8] = Cytotoxicity against human 293T cells; type: cell-based; conditions: HEK-293T cells, read-out: TC50 (the source's name)
[9] = Tmax in male BALB/c mouse at 20 mg/kg, po by LC/MS/MS analysis; type: ADME, organism-based; set-up: dose 20 mg/kg, route oral; conditions: in vivo
In short: (§2)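 Male Balb/c mice, n = 3 per group, given 20 mg/kg orally at 8 mL/kg. Vehicle 2.5 mg/mL in 75% PEG300/25% DSW, filtered. Six serial retro-orbital blood samples up to 24 h, heparinized plasma. Plasma extracted with acetonitrile/methanol (3:1) plus internal standard; LC/MS/MS quantitation by positive ESI MRM. Noncompartmental analysis; values normalized to 30 mg/kg. F = (AUCpo·dose iv)/(AUCiv·dose po).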

[10] = Volume of distribution in male BALB/c mouse at 5 mg/kg, iv by LC/MS/MS analysis; type: ADME, organism-based; set-up: dose 5 mg/kg, route intravenous; conditions: in vivo; in short: as §1
[11] = Cytotoxicity against human Hep2 cells; type: cell-based; conditions: HEp-2 cells, read-out: TC50 (the source's name)
Cytochrome P450 3A4 = Cytochrome P450 3A4 (Homo sapiens, UniProt P08684); assay: Inhibition of CYP 3A4; type: ADME
Cytochrome P450 3A4, sequence (P08684 whole entry): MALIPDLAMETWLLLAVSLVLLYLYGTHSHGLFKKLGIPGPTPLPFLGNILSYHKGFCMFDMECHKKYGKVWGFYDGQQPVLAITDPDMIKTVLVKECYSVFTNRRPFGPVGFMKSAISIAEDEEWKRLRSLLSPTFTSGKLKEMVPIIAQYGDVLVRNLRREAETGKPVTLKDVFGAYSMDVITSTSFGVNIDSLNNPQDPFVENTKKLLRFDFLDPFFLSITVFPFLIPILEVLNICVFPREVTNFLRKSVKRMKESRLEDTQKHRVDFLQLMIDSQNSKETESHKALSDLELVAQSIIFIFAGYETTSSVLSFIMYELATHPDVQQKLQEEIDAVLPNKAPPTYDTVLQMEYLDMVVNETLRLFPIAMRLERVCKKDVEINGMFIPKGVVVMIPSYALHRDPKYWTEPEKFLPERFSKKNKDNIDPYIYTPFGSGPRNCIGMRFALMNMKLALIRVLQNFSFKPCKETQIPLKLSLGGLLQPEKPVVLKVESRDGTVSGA

[12] = Clearance in male BALB/c mouse at 5 mg/kg, iv by LC/MS/MS analysis; type: ADME, organism-based; set-up: dose 5 mg/kg, route intravenous; conditions: in vivo; in short: as §1
Cytochrome P450 1A2 = target: T1, Cytochrome P450 1A2 (Homo sapiens, UniProt P05177); assay: Inhibition of CYP 1A2; type: ADME
T1 sequence (P05177 whole entry): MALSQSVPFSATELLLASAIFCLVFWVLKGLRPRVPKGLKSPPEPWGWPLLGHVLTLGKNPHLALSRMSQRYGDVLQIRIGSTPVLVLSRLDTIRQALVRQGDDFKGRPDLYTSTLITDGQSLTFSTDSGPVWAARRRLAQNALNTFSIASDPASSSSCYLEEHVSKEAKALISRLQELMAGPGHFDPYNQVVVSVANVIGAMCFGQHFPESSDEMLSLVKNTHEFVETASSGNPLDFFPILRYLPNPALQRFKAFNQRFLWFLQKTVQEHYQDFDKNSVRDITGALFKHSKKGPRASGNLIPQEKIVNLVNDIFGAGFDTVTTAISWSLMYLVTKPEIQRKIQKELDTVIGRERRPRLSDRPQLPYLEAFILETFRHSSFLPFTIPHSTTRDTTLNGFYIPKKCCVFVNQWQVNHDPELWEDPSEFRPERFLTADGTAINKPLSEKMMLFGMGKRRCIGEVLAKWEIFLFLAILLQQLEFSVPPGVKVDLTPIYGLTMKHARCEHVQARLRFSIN

in vitro [13] = conditions: human, Caco-2
[14] = Oral bioavailability in male BALB/c mouse at 20 mg/kg by LC/MS/MS analysis; type: ADME, organism-based; conditions: in vivo; in short: as §2
Cytochrome P450 2C9 = Cytochrome P450 2C9 (Homo sapiens, UniProt P11712); assay: Inhibition of CYP 2C9; type: ADME
Cytochrome P450 2C9, sequence (P11712 whole entry): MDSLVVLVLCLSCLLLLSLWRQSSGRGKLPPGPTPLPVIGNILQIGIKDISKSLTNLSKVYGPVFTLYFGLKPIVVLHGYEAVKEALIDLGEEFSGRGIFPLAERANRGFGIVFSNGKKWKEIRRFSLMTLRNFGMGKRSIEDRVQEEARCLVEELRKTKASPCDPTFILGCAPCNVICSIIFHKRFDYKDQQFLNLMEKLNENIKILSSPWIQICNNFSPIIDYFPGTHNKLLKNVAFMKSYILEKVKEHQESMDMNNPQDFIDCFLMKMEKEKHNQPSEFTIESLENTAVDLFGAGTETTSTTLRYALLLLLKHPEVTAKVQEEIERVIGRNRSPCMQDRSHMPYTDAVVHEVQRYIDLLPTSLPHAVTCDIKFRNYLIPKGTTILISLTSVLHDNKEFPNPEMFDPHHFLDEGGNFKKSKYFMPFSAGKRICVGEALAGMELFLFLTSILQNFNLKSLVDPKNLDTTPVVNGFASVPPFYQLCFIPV

[15] = pampa
Mus musculus [16] = assay: Cmax in male BALB/c mouse at 20 mg/kg, po by LC/MS/MS analysis; type: ADME, organism-based; set-up: dose 20 mg/kg, route oral; conditions: in vivo; in short: as §2
Mus musculus [17] = assay: AUC (0 to infinity) in male BALB/c mouse at 20 mg/kg, po by LC/MS/MS analysis; type: ADME, organism-based, Plasma; set-up: time infinity, dose 20 mg/kg, route oral; conditions: in vivo; in short: as §2
[18] = Half life in male BALB/c mouse at 20 mg/kg, po by LC/MS/MS analysis; type: ADME, organism-based; set-up: dose 20 mg/kg, route oral; conditions: in vivo; in short: as §2
[19] = Cytotoxicity against human HuH7 cells; type: cell-based; conditions: Huh-7 cells, read-out: TC50 (the source's name)
in vitro [20] = conditions: human, Caco-2; remark: listed apart in the source
Cytochrome P450 2D6 = Cytochrome P450 2D6 (Homo sapiens, UniProt P10635); assay: Inhibition of CYP 2D6; type: ADME
Cytochrome P450 2D6, sequence (P10635 whole entry): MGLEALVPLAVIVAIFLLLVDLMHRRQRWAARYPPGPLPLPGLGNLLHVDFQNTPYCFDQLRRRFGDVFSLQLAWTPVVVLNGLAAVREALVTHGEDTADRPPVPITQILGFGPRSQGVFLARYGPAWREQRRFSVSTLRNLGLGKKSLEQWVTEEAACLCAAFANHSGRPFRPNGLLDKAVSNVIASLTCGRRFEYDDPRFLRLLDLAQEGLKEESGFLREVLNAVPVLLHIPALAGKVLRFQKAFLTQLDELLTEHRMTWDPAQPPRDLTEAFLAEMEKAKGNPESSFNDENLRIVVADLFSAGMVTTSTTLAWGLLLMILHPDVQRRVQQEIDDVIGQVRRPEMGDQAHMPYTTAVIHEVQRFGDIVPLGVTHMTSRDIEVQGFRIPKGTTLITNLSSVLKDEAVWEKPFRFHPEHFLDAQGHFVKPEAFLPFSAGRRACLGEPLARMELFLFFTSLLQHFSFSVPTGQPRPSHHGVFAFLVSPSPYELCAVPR

[21] = Cytotoxicity against human HeLa cells; type: cell-based; conditions: read-out: TC50 (the source's name)
Cytochrome P450 2C19 = Cytochrome P450 2C19 (Homo sapiens, UniProt P33261); assay: Inhibition of CYP 2C19; type: ADME
Cytochrome P450 2C19, sequence (P33261 whole entry): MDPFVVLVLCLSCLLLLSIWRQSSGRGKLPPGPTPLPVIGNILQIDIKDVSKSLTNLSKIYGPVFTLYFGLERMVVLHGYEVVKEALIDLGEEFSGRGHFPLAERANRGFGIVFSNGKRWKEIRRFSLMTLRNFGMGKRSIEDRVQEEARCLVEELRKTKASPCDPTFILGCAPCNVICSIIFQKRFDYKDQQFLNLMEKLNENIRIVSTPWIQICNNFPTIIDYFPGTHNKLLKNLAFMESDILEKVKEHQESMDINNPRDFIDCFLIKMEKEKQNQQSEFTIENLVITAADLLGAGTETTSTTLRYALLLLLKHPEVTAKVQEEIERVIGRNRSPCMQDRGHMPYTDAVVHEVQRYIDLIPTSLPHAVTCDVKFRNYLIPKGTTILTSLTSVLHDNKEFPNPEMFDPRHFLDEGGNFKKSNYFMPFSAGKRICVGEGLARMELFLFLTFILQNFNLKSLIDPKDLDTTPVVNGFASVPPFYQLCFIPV

[22] = Cytotoxicity against mouse BAF3 cells; type: cell-based; conditions: read-out: TC50 (the source's name)
Plasmodium falciparum [23] = assay: Antimalarial activity against Plasmodium falciparum W2 infected in human erythrocytes assessed as decrease in parasitemia after 72 hrs; type: functional, organism-based; conditions: W2, 72 h
Plasmodium berghei [24] = assay: Antimalarial activity against GFP-tagged Plasmodium berghei ANKA infected in NMRI mouse assessed as reduction in parasitemia at 30 mg/kg, po administered as single dose 24 hrs post infection measured 72 hrs post infection; type: functional; set-up: scale not given: the % may be the effect or the level left
in vivo [25] = conditions: female, CD1, mouse, plasma, iv, 5 mg/kg
in vitro [26] = conditions: human, microsomes
in vitro [27] = conditions: mouse, microsomes
in vivo [28] = conditions: female, CD1, mouse, po, 30 mg/kg
in vivo [29] = conditions: female, CD1, mouse, iv, 5 mg/kg
in vivo [30] = conditions: female, CD1, mouse, iv, 5 mg/kg; remark: listed apart in the source
[31] = target: Voltage-gated inwardly rectifying potassium channel KCNH2 (Homo sapiens, UniProt Q12809)
Voltage-gated inwardly rectifying potassium channel KCNH2, sequence (Q12809 whole entry): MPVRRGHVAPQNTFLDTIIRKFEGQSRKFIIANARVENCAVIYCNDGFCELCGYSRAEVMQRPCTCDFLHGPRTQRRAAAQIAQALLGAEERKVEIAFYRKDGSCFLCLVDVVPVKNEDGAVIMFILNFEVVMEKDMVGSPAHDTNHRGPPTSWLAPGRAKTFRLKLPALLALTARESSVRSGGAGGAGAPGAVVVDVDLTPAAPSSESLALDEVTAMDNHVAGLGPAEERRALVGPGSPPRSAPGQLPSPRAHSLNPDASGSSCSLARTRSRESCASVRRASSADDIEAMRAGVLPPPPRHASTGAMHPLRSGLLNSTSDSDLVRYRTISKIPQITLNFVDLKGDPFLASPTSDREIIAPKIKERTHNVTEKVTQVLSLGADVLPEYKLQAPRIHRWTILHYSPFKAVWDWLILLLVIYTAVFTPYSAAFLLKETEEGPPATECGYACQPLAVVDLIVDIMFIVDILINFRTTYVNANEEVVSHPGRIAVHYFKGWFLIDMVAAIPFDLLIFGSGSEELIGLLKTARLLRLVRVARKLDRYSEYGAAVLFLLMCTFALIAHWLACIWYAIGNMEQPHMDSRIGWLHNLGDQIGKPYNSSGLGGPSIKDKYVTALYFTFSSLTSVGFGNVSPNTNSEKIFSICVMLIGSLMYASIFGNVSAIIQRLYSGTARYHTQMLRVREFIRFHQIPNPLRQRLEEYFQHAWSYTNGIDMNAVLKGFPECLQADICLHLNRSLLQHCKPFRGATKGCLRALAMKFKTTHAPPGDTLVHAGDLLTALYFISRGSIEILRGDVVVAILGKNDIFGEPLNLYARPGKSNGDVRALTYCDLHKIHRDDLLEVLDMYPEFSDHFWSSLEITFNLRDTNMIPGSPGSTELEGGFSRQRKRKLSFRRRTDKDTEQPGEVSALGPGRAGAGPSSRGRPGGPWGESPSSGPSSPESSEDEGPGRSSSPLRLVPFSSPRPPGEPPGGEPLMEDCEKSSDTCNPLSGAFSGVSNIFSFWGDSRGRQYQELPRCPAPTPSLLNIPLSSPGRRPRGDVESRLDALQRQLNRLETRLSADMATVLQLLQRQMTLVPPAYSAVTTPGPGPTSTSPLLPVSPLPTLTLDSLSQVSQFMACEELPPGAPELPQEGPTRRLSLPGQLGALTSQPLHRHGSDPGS

in vivo [32] = conditions: female, CD1, mouse, iv, 5 mg/kg; remark: listed apart in the source
[33] = Cmax in female CD1 mouse at 30 mg/kg, po by LC/MS/MS analysis; conditions: in vivo
Plasmodium berghei [34] = assay: Antimalarial activity against GFP-tagged Plasmodium berghei ANKA infected in NMRI mouse assessed as mouse survival at 100 mg/kg, po administered as single dose 24 hrs post infection measured on day 30 post infection
Mus musculus [35] = assay: Oral bioavailability in female CD1 mouse at 30 mg/kg by LC/MS/MS analysis; conditions: mouse, in vivo
in vitro [36] = conditions: rat, microsomes
in vivo [37] = conditions: female, CD1, mouse, plasma, po, 30 mg/kg
[38] = Tmax in female CD1 mouse at 30 mg/kg, po by LC/MS/MS analysis; conditions: in vivo

Structure (SMILES): CC(C)(N)C(=O)N1CCn2c(nc(-c3ccc(F)cc3)c2Nc2ccc(F)cc2)C1
- CC50 [1]: > 12 µM
- Activity (Plasmodium berghei [2]): 99.6%
- Survival (Plasmodium berghei [3]): 14 days
- Activity (Rattus norvegicus): Non-toxic
- AUC(0-inf) [4]: 3.44 µM·h
- Survival (Plasmodium berghei [5]): 7.7 days
- half-life [6]: 6.2 h
- IC50 (Plasmodium falciparum [7]): 0.02 µM
- CC50 [8]: > 12 µM
- Tmax [9]: 1.67 h
- Vd [10]: 23.7 L/kg
- CC50 [11]: > 12 µM
- IC50 (Cytochrome P450 3A4): > 8.9 µM
- clearance [12]: 60 mL/min/kg
- IC50 (Cytochrome P450 1A2): > 8.9 µM
- Papp B→A (in vitro [13]): 8.38 ×10⁻⁶ cm/s
- bioavailability [14]: 87%
- IC50 (Cytochrome P450 2C9): > 8.9 µM
- permeability [15]: 81%
- Cmax (Mus musculus [16]): 1800 nM
- AUC (Mus musculus [17]): 17.894 µM·h
- half-life [18]: 9 h
- CC50 [19]: > 12 µM
- Papp A→B (in vitro [20]): 3.05 ×10⁻⁶ cm/s
- IC50 (Cytochrome P450 2D6): > 8.9 µM
- CC50 [21]: > 12 µM
- IC50 (Cytochrome P450 2C19): > 8.9 µM
- CC50 [22]: > 12 µM
- IC50 (Plasmodium falciparum [23]): 0.025 µM

Structure (SMILES): CC(C)(N)C(=O)N1CCn2c(nc(-c3ccc(F)cc3)c2Nc2ccc(Cl)cc2)C1
- Activity (Plasmodium berghei [2]): 99.5%
- Survival (Plasmodium berghei [5]): 6 days
- Activity (Plasmodium berghei [24]): 98%
- IC50 (Plasmodium falciparum [7]): 0.03 µM
- AUC(0-inf) (in vivo [25]): 2.98 µM·h
- hepatic extraction ratio (in vitro [26]): 0.54
- hepatic extraction ratio (in vitro [27]): 0.17
- half-life (in vivo [28]): 37.6 h
- clearance (in vivo [29]): 65.2 mL/min/kg
- Papp B→A (in vitro [13]): 1.86 ×10⁻⁶ cm/s
- Vd (in vivo [30]): 40.5 L/kg
- permeability [15]: 89%
- IC50 [31]: 2.3 µM
- half-life (in vivo [32]): 8.7 h
- Cmax [33]: 749 nM
- Survival (Plasmodium berghei [34]): 13 days
- Papp A→B (in vitro [20]): 1.46 ×10⁻⁶ cm/s
- F (Mus musculus [35]): 158%
- hepatic extraction ratio (in vitro [36]): 0.43
- IC50 (Plasmodium falciparum [23]): 0.024 µM
- AUC(0-inf) (in vivo [37]): 28.3 µM·h
- Tmax [38]: 1 h
